How the values were obtained:
[1] = test system: HiBiT WT F3 and HiBiT R345W F3 ARPE-19 cells; assay: extracellular HiBiT assay on transwells, WT and R345W F3; assay type: cell-based, human; settings: 1 μM, 1 week, serum-free
In short: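 Cells carried HiBiT-tagged WT or R345W F3 in ARPE-19, with R345W made by knock-in in clonal cells. They were seeded on polyester transwells (~100,000/well for 12-well, ~30,000/well for 24-well) and switched to serum-free medium the next day, with changes every 3–4 days. After 1 week, cells were treated 1 week with 1 μM test compound or 0.1% DMSO in serum-free medium. Apical and basal media were then assayed for extracellular HiBiT luminescence.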

[2] = CHIR PK experiment with LC-MS/MS; assay type: in vivo, mouse
In short: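 C57BL/6J mice (three per time point, at least one male and one female) received 25 mg/kg i.p. of test compound. It was given as 5 mg/mL in 2% DMSO/5.7% Captisol in PBS. Tissues were collected at 0, 30, 180, 360, 960 and 1440 min under isoflurane, and retina and liver were homogenized in PBS. […] Eye level was estimated from a vitreous volume of ~4.4 μL.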

[3] = test system: secreted proteome of HiBiT ARPE-19 cells; assay: secreted proteome visualization and mass spectrometry; assay type: cell-based, human
[4] = test system: HiBiT mouse F3 in NIH-3T3 cells; assay: HiBiT F3 assay in NIH-3T3 fibroblasts; assay type: cell-based; settings: NIH-3T3 mouse cells, 72 h
[5] = test system: transcriptome of HiBiT F3 ARPE-19 cells; assay: bulk RNAseq; assay type: cell-based, human; settings: 1 μM, 1 week
In short: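 The next day, 1 μM test compound or DMSO (1:1000) was added, with a media change at 96 h. Total RNA was extracted 7 days after treatment start and stored at −80°C. PCR-amplified libraries were bead-purified and quality-checked on a Bioanalyzer before sequencing.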

[6] = test system: ARPE-19 cells; assay: lactate dehydrogenase; assay type: cell-based, human
In short: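 Test compound was applied to ARPE-19 cells for 72 h or 1 week. Media were spun at 1,000 RPM for 5 min. In technical triplicate, 50 μL of cleared medium was mixed with an equal volume of LDH reaction buffer for 30 min at 37°C. DMSO-treated medium served as control, and lysis buffer-treated cells served as positive control.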

[7] = test system: MMP2; assay: MMP2 zymography; assay type: cell-based, human; settings: 1 μM, 1 week, HiBiT WT F3 and R345W F3 cells
In short: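 HiBiT WT or R345W F3 ARPE-19 cells were grown on polyester transwells in serum-free medium for 1 week, then treated 1 week with 1 μM test compound or 0.1% DMSO. Apical and basal media went in non-reducing SDS buffer onto 10% gelatin gels (140 V, 90 min). Gels were renatured 30 min at RT, developed 30 min at RT, then overnight at 37°C in fresh developing buffer. Coomassie R-250 staining and densitometry followed.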

[8] = test system: BLamD in R345W+/+ knockin mice; assay: basal laminar deposit; assay type: in vivo, mouse; settings: treated mice (30/720 FOV), 25 mg/kg i.p., 1 mo; untreated 14.205%
[9] = test system: HiBiT F3 in ARPE-19 cells; assay: non-HTS extracellular/intracellular HiBiT F3 assay; assay type: cell-based, human; settings: for HiBiT F3 secretion (extracellular) / intracellular HiBiT F3 levels: dose-responsive, ARPE-19
In short: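 HiBiT F3 ARPE-19 cells were plated at 200,000 cells/mL, and test compound in medium was added the next day. Treatment lasted 72 h or 1 week, with medium and compound renewed after 96 h for 1-week wells. For intracellular signal, cells were washed in HBSS and lysed 5 min with shaking in lytic buffer containing LgBiT (1:100) and substrate (1:50). Luminescence was read on 40 μL of lysate.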

[10] = preclinical neurological disorder studies; ref [61]; cited from earlier work
[11] = test system: HiBiT F3 in primary human dermal fibroblasts; assay: HiBiT F3 assay in primary dermal fibroblasts; assay type: cell-based; settings: 72 h, dose-responsive
[12] = test system: TCF-dependent Wnt signaling in HiBiT F3 ARPE-19 cells; assay: 7xTCF reporter; assay type: cell-based, human; settings: 1 μM, one week, 7TFP cells
[13] = test system: HiBiT F5 in ARPE-19 cells; assay: HiBiT fibulin-5; assay type: cell-based, human
[14] = test system: HiBiT F3 ARPE-19 cells (fibulin-3 production); assay: HTS whole-well HiBiT F3 assay; assay type: cell-based, human; settings: 0.2 nM – 50 μM, 24 h
In short: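 Genome-edited heterogeneous ARPE-19 cells (2xFLAG-VS-HiBiT inserted after Ser16 of F3) were seeded at ~5,000 cells/well in 384-well plates and grown 24 h at 37°C. Medium was exchanged, and test compound in 0.1% DMSO was applied for 24 h. Plates were cooled 20 min at RT, then received a lytic buffer master mix with LgBiT (1:100) and lytic substrate (1:50). After 5 min shaking, whole-well luminescence was read.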

[15] = test system: HiBiT F3 ARPE-19 cells; assay: Cell Titer Glo 2.0 viability counter screen; assay type: cell-based, human; settings: 1.66 and 5 μM, 48 h
[16] = both, C57BL/6J, mouse, eye, ip, 25 mg/kg
[17] = both, C57BL/6J, mouse, liver, ip, 25 mg/kg
[18] = both, C57BL/6J, mouse, plasma, ip, 25 mg/kg
[19] = both, C57BL/6J, mouse, retina, ip, 25 mg/kg

In the case of `Cc1c[nH]c(-c2cnc(NCCNc3ccc(C#N)cn3)nc2-c2ccc(Cl)cc2Cl)n1` [CHIR99021], the “apically and basally secreted HiBiT WT F3 and HiBiT R345W F3” value [1] was “significantly reduced”, the “estimated peak concentration of CHIR in the eye” value ([2]; after 30 min, 25 mg/kg i.p., based on vitreous volume ~4.4 μL) was ~ 1.3 μM and the concentration at 3 h [2, 16] was roughly 1100 nM. It also gave a concentration at 6 h [2, 16] of 364 nM, a concentration at 24 h [2, 16] of 151 nM and a Cmax [2, 17] of 33300 ng/g. The Tmax [2, 17] was 0.5 h, the concentration at 30 min [2, 17] was 33300 ng/g and the concentration at 180 min [2, 17] was 4680 ng/g. For the same compound, the concentration at 360 min [2, 17] was 1160 ng/g, the concentration at 960 min [2, 17] was 6.1 ng/g and the concentration at 1440 min [2, 17] was 5.2 ng/g. The half-life [2, 17] was 2 h, the MRT ([2]; both, C57BL/6J, mouse, liver, ip, 25 mg/kg, MRT, 25 mpk IP) was 1.57 h and the AUC(0-t) [2, 18] was 15500 ng·h/mL. For the same compound, the CL/F [2, 18] was 27 mL/min/kg, the Cmax [2, 18] was 9250 ng/mL and the Tmax [2, 18] was 0.5 h. The concentration at 30 min [2, 18] was 9250 ng/mL, the concentration at 180 min [2, 18] was 490 ng/mL and the concentration at 360 min [2, 18] was 41 ng/mL. It also gave a concentration at 960 min [2, 18] of 0.3 ng/mL, a concentration at 1440 min [2, 18] of 0.4 ng/mL and a half-life [2, 18] of 1.97 h. It also gave an MRT ([2]; both, C57BL/6J, mouse, plasma, ip, 25 mg/kg, MRT, 25 mpk IP) of 0.817 h, a Cmax [2, 19] of 527 ng/g and a Tmax [2, 19] of 0.5 h. The concentration at 30 min [2, 19] was 527 ng/g, the concentration at 180 min [2, 19] was 434 ng/g and the concentration at 360 min [2, 19] was 148 ng/g. It also gave a concentration at 960 min [2, 19] of 41 ng/g, a concentration at 1440 min [2, 19] of 61 ng/g and a half-life [2, 19] of 6.75 h. The MRT ([2]; both, C57BL/6J, mouse, retina, ip, 25 mg/kg, MRT, 25 mpk IP) was 6.05 h, the AUClast ([2]; liver, 25 mpk IP, mouse) was 4,231,688 ± 272,680 min*ng/g and the Vz_F ([2]; plasma, 25 mpk IP, mouse) was 4.586 L/kg. For the same compound, the AUClast ([2]; retina, 25 mpk IP, mouse) was 213,348 ± 17,725 min*ng/g, the MRT ([2]; retina, 25 mpk IP, mouse, 25 mg/kg) was 6.03 h and the “total protein secretion (SDS-PAGE of concentrated media)” value ([3]; 10 μM) was “clear increase”. The “banding pattern or intensity of secreted protein” value ([3]; 0.1 or 1 μM) was “relatively little detectable change”, the F3 production [4] was “reduced F3 production” and the “PEDF (SERPINF1) in proteomics and RNAseq datasets” value [5] was “significantly upregulated”. For the same compound, the “transcripts of TYR and TYRP1” value [5] was “significantly upregulated”, the “toxicity by LDH release” value ([6]; 72 h) was “non-toxic” and the “cell death by LDH release” value ([6]; prolonged low level, one week) was “does not increase cell death”. The “reduction of MMP2 levels in apical media” value [7] was 16-17%, the “reduction of MMP2 levels in basal media” value [7] was 29-31% and the “FOVs containing deposits (BLamDs)” value [8] was 4.167%. The “reduction of F3 secretion” value ([9]; 1 μM, one week) was 49.9 ± 7.0%, the “reduction of HiBiT F3 secretion” value ([9]; 10 μM, 72 h) was “up to 76%” and the “HiBiT F3 secretion (extracellular)” value ([9]; 72 h) was “significantly reduced”. For the same compound, the “intracellular HiBiT F3 levels” value ([9]; 72 h) was “significantly reduced”, the blood-brain barrier crossing [10] was “can cross the blood-brain barrier” and the “intracellular HiBiT F3” value [11] was “significantly reduced”. For the same compound, the “secreted HiBiT F3” value [11] was “significantly reduced”, the “TCF activation (FLuc)” value [12] was “without triggering TCF activation” and the “secreted F5” value ([13]; 72 h, all concentrations used) was “dose-responsive reduction”. The F5 secretion ([13]; week-long treatment, only at 1 and 10 μM) was “significantly reduced”.
With `[Cl-].[Li+]` [LiCl, lithium chloride] the “HiBiT F3 secretion (extracellular)” value ([9]; 72 h) was “significantly reduced” and the “intracellular HiBiT F3 levels” value ([9]; 72 h) was “significantly reduced”.
For `Cc1cnc(-c2cnc(NCCNc3ccc(C#N)cn3)nc2-c2ccc(Cl)cc2Cl)[nH]1.Cl.Cl.Cl` [CHIR trihydrochloride], the Tmax ([2]; liver, 25 mpk IP, mouse) was 0.5 h, the Tmax ([2]; plasma, 25 mpk IP, mouse) was 0.5 h and the Tmax ([2]; retina, 25 mpk IP, mouse) was 0.5 h.
In the case of `CN1CCN(S(=O)(=O)c2ccc(-c3cnc(N)c(C(=O)Nc4cccnc4)n3)cc2)CC1` [AZD2858], the “dose-response confirmation of HiBiT F3 reduction” value [14] was “demonstrated dose-responsiveness” and the cytotoxicity profile [15] was “favorable cytotoxicity profiles”.
For 6-bromoindirubin-3-oxime [BIO], the “HiBiT F3 secretion (extracellular)” value ([9]; 72 h) was “significantly reduced” and the “intracellular HiBiT F3 levels” value ([9]; 72 h) was “significantly reduced”.
